The results in this text go back to BindingDB's records for doi:10.1016/j.bmc.2016.09.019 (Florida A&M University, 2016).

Assay [1] deals with 5-hydroxytryptamine receptor 7 (Homo sapiens, UniProt P34969). Nature of the assay: Displacement of [3H]-LSD from human 5-HT7 receptor by liquid scintillation counting method. In general terms: Displacement assays read how much labelled ligand stays bound in the presence of the test substance.
Another assay addresses Histamine H1 receptor (Homo sapiens, UniProt P35367). The assay can be described thus: Displacement of [3H]-pyrilamine from human histamine H1 receptor by liquid scintillation counting method. A digest of the protocol: (§1)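 Binding assays run by the NIMH Psychoactive Drug Screening Program (PDSP) using its previously reported methods and radioligands. Affinity is given as Ki.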

Assay [2] has as its target T1, 5-hydroxytryptamine receptor 2C (Homo sapiens, UniProt P28335).
T1 sequence (P28335 whole entry): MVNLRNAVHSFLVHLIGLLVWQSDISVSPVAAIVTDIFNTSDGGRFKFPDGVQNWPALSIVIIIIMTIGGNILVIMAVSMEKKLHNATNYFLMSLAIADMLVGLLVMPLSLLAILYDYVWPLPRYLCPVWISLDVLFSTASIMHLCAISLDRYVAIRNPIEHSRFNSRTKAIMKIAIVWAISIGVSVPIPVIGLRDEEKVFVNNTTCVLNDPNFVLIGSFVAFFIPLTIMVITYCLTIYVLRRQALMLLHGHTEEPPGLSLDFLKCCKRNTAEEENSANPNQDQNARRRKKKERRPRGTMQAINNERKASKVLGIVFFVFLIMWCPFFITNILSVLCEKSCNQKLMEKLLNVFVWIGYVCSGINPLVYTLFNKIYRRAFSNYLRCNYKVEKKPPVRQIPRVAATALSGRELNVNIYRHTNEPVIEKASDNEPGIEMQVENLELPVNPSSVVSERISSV
The assay can be described thus: Displacement of [3H]-mesulergine from human 5-HT2C receptor by liquid scintillation counting method. A digest of the protocol: as §1

pKi: −log10 of the molar value.

Chain of 5-hydroxytryptamine receptor 7 (P34969 whole entry): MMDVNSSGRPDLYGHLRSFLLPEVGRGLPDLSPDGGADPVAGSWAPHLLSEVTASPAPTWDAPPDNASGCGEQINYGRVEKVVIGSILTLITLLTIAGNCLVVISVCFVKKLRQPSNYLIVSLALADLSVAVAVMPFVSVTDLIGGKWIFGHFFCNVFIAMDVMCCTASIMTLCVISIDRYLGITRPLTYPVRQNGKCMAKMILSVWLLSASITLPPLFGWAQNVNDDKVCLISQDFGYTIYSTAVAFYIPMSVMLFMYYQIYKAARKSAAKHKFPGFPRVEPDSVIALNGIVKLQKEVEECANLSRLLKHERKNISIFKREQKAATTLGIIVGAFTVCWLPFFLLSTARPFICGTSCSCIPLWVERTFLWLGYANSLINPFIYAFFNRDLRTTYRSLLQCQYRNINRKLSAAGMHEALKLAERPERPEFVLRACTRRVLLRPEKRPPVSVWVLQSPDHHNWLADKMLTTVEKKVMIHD
Chain of Histamine H1 receptor (P35367 whole entry): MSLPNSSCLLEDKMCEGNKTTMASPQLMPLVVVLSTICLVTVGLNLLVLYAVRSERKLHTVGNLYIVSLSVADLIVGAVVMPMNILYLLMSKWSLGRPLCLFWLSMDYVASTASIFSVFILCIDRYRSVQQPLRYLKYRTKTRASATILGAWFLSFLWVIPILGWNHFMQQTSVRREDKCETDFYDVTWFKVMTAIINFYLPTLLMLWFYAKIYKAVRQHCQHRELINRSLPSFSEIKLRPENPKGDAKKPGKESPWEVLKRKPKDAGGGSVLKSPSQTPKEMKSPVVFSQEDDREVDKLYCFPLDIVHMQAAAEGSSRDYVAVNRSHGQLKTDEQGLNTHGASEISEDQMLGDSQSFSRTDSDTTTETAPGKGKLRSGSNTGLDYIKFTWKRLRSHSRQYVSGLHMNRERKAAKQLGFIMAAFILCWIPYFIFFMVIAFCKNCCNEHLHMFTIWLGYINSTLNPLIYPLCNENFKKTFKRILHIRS

Take `Clc1ccc(C(=[C][C][C]N2[C][C]c3ccccc3[C]2)c2ccc(Cl)cc2)cc1`: the negative logarithm of the Ki (pKi) (commonly the negative decadic logarithm of the Ki, by convention in mol/L) was 6.30 in assay [1], 6.00 on Histamine H1 receptor and 5.69 in assay [2].
